Assay results: ChEMBL document CHEMBL4689842, “EUbOPEN Chemogenomics Library wave 1” (2021)
Several values for one entry are separate records, joined by “and”; a condition that tells them apart may be missing. Equal entries are not always repeated.

Tested on: Fibroblast
Assay: Multiplex assay against human fibroblast
Assay type: toxicity, cell-based
Conditions: 10 µM, compound concentration 10 uM
Outline: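 Values for tubulin, mitochondrial-mass and membrane-permeability phenotypes are per cents of cells with healthy nuclei. These cells were identified by CellPathfinder machine-learning gating of live cells that had been stained at seeding with Hoechst33342, BioTracker Green Microtubule Cytoskeleton Dye, MitoTracker Red and Annexin V Alexa Fluor 680 and imaged on a CQ1 microscope at 37°C and 5% CO2 after compound addition. The gating first set Hoechst high-intensity objects apart from normal cells, then split normal cells into healthy, pyknosed or fragmented nuclei, and pyknosed cells into mitotic or apoptotic.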

C#Cc1cccc(Nc2ncnc3cc(OCCOC)c(OCCOC)cc23)c1 [ERLOTINIB]
Population Apoptotic (%) (12 h, replicate 1): 59% and 66% | Population Fragmented Nuclei (%) (12 h, replicate 1): 22% and 24% and 20% | Population Healthy Nuclei (%) (12 h, replicate 1): 35% and 58% and 62% | Population Hoechst High Intensity Objects (%) (12 h, replicate 1): 10% and 11% and 15% | Population Mitotic Cells (%) (12 h, replicate 1): 40% and 33% and 29% | Population Normal (%) (12 h, replicate 1): 89% and 88% and 84% | Population Pyknosed Nuclei (%) (12 h, replicate 1): 41% and 16% | Total Cell Count (12 h, replicate 1): 125 and 263 and 267 | Population Membrane Permeable-Phenotype (%) (12 h, replicate 2): 10% and 9% and 13% | Population Normal (%) (12 h, replicate 2): 57% and 66% and 91% | Population Apoptotic (%) (24 h, replicate 1): 60% and 66% | Population Fragmented Nuclei (%) (24 h, replicate 1): 23% and 27% and 21% | Population Healthy Nuclei (%) (24 h, replicate 1): 46% and 52% and 60% | Population Hoechst High Intensity Objects (%) (24 h, replicate 1): 22% and 12% and 19% | Population Mitotic Cells (%) (24 h, replicate 1): 40% and 39% and 33% | Population Normal (%) (24 h, replicate 1): 77% and 87% and 80% | Population Pyknosed Nuclei (%) (24 h, replicate 1): 30% and 19% and 18% | Total Cell Count (24 h, replicate 1): 127 and 268 and 287 | Population Apoptotic (%) (24 h, replicate 2): 100% and 57% and 75% | Population Hoechst High Intensity Objects (%) (24 h, replicate 2): 28% and 38% | Population Normal (%) (24 h, replicate 2): 71% and 61% | Population Pyknosed Nuclei (%) (24 h, replicate 2): 10% and 16% | Population Apoptotic (%) (48 h, replicate 1): 87% | Population Fragmented Nuclei (%) (48 h, replicate 1): 41% | Population Healthy Nuclei (%) (48 h, replicate 1): 41% | Population Hoechst High Intensity Objects (%) (48 h, replicate 1): 16% | Population Membrane Permeable-Phenotype (%) (48 h, replicate 1): 23% | Population Mitochondria Different-Phenotype (%) (48 h, replicate 1): 33% | Population Mitotic Cells (%) (48 h, replicate 1): 12% | Population Normal (%) (48 h, replicate 1): 83% | Population Pyknosed Nuclei (%) (48 h, replicate 1): 17% | Population Tubulin-Different-Phenotype (%) (48 h, replicate 1): 89% | Total Cell Count (48 h, replicate 1): 113 | Population Apoptotic (%) (48 h, replicate 2): 50% | Population Fragmented Nuclei (%) (48 h, replicate 2): 28% | Population Healthy Nuclei (%) (48 h, replicate 2): 62% | Population Hoechst High Intensity Objects (%) (48 h, replicate 2): 23% | Population Membrane Permeable-Phenotype (%) (48 h, replicate 2): 19% | Population Mitochondria Different-Phenotype (%) (48 h, replicate 2): 19% | Population Mitotic Cells (%) (48 h, replicate 2): 50% | Population Normal (%) (48 h, replicate 2): 76% | Population Pyknosed Nuclei (%) (48 h, replicate 2): 9% | Population Tubulin-Different-Phenotype (%) (48 h, replicate 2): 95% | Total Cell Count (48 h, replicate 2): 86
